Data reported in ChEMBL document CHEMBL1949634, “Synthesis and evaluation of a novel series of indoloisoquinolines as small molecule anti-malarial leads” (Bioorg Med Chem Lett, 2012).
pIC50: −log10 of the molar value. Calls of active or inactive are those of the source. The calls are words filed in the database; no cut-off is given here.

Key:
Assay type in all cases: functional, organism-based
Plasmodium falciparum [1] = assay: Anti-malarial activity against intraerythrocytic ring stage culture of chloroquine-resistant Plasmodium falciparum Dd2 after 48 hrs by lactate dehydrogenase assay; settings: Dd2, 48 h
How it was run: (§1)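 Sorbitol-synchronised ring-stage parasites at 2% haematocrit and 1% parasitaemia, kept at 37 °C in 1% O2/3% CO2/96% N2, were given five-fold drug dilutions from 100 mM DMSO stocks for 48 h. Growth reference wells had no drug, and 0% wells had artemether at 100 nM. LDH was read with Malstat/APAD plus NBT/PES (1 h, dark, room temperature, A650). IC50 came from log dose–response curves of mean growth, n ≥ 6.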

Plasmodium falciparum [2] = assay: Anti-malarial activity against intraerythrocytic ring stage culture of chloroquine-sensitive Plasmodium falciparum 3D7 after 48 hrs by lactate dehydrogenase assay; settings: 3D7, 48 h; how it was run: as §1
Plasmodium falciparum [3] = assay: Anti-malarial activity against Plasmodium falciparum trophozoites assessed as induction of morphological changes at 5 uM

| Structure (SMILES) | pIC50 (Plasmodium falciparum [1]) | pIC50 (Plasmodium falciparum [2]) | Activity (Plasmodium falciparum [3]) |
| --- | --- | --- | --- |
| C=CCOC[C@H]1Cc2c(n(CC3CCCCC3)c3ccccc23)[C@@H]2CCCC(=O)N12 | 5.05 | – | – |
| C=CCOC[C@@H]1Cc2c(n(Cc3ccccc3)c3ccccc23)[C@H]2CCCC(=O)N12 | 4.46 | – | – |
| O=C1CCC[C@H]2c3c(c4ccccc4n3Cc3ccccc3)C[C@H](CO)N12 | 5.30 | – | – |
| O=C1C=CC[C@H]2c3c(c4ccccc4n3Cc3ccccc3)C[C@H](COCc3ccccc3)N12 | 5.44 | – | – |
| C=CCOC[C@H]1Cc2c(n(CC3CCC3)c3ccccc23)[C@@H]2CCCC(=O)N12 | 5.15 | – | – |
| COC[C@H]1Cc2c(n(Cc3ccccc3)c3ccccc23)[C@@H]2CCCC(=O)N12 | 5.89 | 5.64 | – |
| O=C1CCC[C@@H]2c3[nH]c4ccccc4c3C[C@@H](CO)N12 | 4.15 | – | – |
| C=CCOC[C@H]1Cc2c(n(Cc3ccncc3)c3ccccc23)[C@@H]2CCCC(=O)N12 | 5.68 | – | – |
| C=CCOC[C@@H]1Cc2c(n(CC=C)c3ccccc23)[C@H]2CCCC(=O)N12 | 4.80 | – | – |
| COC[C@H]1Cc2c(n(Cc3ccccc3)c3ccccc23)[C@@H]2CCCCN12 | 5.48 | – | – |
| O=C1CCC[C@@H]2c3c(c4ccccc4n3Cc3ccccc3)C[C@@H](COCc3ccccc3)N12 | 4.92 | – | – |
| C=CCn1c2c(c3ccccc31)C[C@H](CO)N1C(=O)CCC[C@@H]21 | 4.39 | – | – |
| O=C1CCC[C@H]2c3[nH]c4ccccc4c3C[C@H](CO)N12 | 4.25 | – | – |
| COC[C@@H]1Cc2c(n(C)c3ccccc23)[C@H]2CCCC(=O)N12 | 4.52 | – | – |
| C=C[C@@H]1CC(=O)N2[C@H](COCc3ccccc3)Cc3c(n(Cc4ccccc4)c4ccccc34)[C@H]2C1 | 4.70 | – | – |
| O=C1CCC[C@H]2c3c(c4ccccc4n3Cc3ccccc3)C[C@H](COCC3CCCCC3)N12 | 4.72 | – | – |
| C=CCOC[C@H]1Cc2c(n(CC=C)c3ccccc23)[C@@H]2CCCC(=O)N12 | 4.89 | – | – |
| CCCOC[C@H]1Cc2c(n(Cc3ccccc3)c3ccccc23)[C@@H]2CCCC(=O)N12 | 5.55 | – | – |
| COC[C@H]1Cc2c(n(C)c3ccccc23)[C@@H]2CCCC(=O)N12 | 4.54 | 4.39 | – |
| C=CCOC[C@H]1Cc2c(n(Cc3ccccc3)c3ccccc23)[C@@H]2CCCCN12 | 5.82 | – | – |
| C=CCOC[C@H]1Cc2c(n(Cc3ccccc3)c3ccccc23)[C@@H]2CC=CC(=O)N12 | 5.77 | – | – |
| COC[C@@H]1Cc2c(n(Cc3ccccc3)c3ccccc23)[C@H]2CCCC(=O)N12 | 4.49 | – | – |
| C=CCOC[C@H]1Cc2c(n(Cc3ccccc3)c3ccccc23)[C@@H]2C[C@@H](C=C)CC(=O)N12 | 5.96 | – | Active |
| O=C1CCC[C@H]2c3c(c4ccccc4n3Cc3ccccc3)C[C@H](COCc3ccccc3)N12 | 5.46 | – | Active |
| C=CCOC[C@H]1Cc2c(n(Cc3ccccc3)c3ccccc23)[C@@H]2CCCC(=O)N12 | 5.89 | 5.77 | – |
| C=C[C@H]1CC(=O)N2[C@@H](COCc3ccccc3)Cc3c(n(Cc4ccccc4)c4ccccc34)[C@@H]2C1 | 4.89 | – | – |
